We go through one molecule from ChEMBL document CHEMBL4043093, “2-Oxo-3, 4-dihydropyrimido[4, 5-d]pyrimidinyl derivatives as new irreversible pan fibroblast growth factor receptor (FGFR) inhibitors” (Eur J Med Chem, 2017).

The test system of test [1] is Tyrosine-protein kinase ABL1 (Homo sapiens), P00519 [T315I]. The test can be described thus: Inhibition of human phosphorylated ABL1 T315I mutant (S229 to K512 residues) expressed in HEK293 cells assessed as residual activity at 1000 nM after 30 mins by Kinomescan method relative to control. The format is cell-based. An outline of the steps: (§1)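 Single-point screen at a fixed 1 µM, run within a 456-kinase DiscoveRx KINOMEscan panel. Each kinase's read-out is Percent Control, i.e. signal relative to a control without compound. Hits were scored by a Percent Control < 35 cut-off, and an S(35) selectivity score was calculated across the non-mutant kinases.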

The target of test [2] is Dual specificity mitogen-activated protein kinase kinase 4 (Homo sapiens) (UniProt P45985). Kind of test: Inhibition of wild-type human partial length MEK4 (S84 to D399 residues) expressed in HEK293 cells assessed as residual activity at 1000 nM after 30 mins by Kinomescan method relative to control. The test is classed as cell-based.
Chain of Dual specificity mitogen-activated protein kinase kinase 4 (Homo sapiens) (P45985 whole entry, the tested form may be a part): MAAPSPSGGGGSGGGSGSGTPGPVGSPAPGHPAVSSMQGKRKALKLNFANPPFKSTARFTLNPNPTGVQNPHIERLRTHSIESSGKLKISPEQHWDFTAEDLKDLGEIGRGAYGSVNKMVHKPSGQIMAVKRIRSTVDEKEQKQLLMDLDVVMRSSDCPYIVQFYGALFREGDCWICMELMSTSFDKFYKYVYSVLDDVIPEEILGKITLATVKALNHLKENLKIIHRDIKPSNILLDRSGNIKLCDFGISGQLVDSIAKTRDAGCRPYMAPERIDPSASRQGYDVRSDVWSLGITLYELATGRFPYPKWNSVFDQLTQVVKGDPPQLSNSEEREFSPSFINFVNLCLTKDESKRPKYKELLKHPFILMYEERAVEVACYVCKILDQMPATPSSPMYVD
The target in test [3] is CDK4/Cyclin D3 (Homo sapiens) (UniProt P11802+P30281). The test can be described thus: Inhibition of wild-type human full length CDK4/cyclinD3 (M1 to E303 residues) expressed in HEK293 cells assessed as residual activity at 1000 nM after 30 mins by Kinomescan method relative to control. The test is classed as cell-based. The essentials: as §1
For test [4], the target named is Calcium/calmodulin-dependent protein kinase type 1G (Homo sapiens) (UniProt Q96NX5). Kind of test: Inhibition of wild-type human partial length CAMK1G (M1 to A342 residues) expressed in Escherichia coli BL21 assessed as residual activity at 1000 nM after 30 mins by Kinomescan method relative to control.
Test [5] deals with Cyclin-dependent kinase 4 (Homo sapiens) (UniProt P11802). Kind of test: Inhibition of wild-type human full length CDK4 (M1 to E303 residues) expressed in HEK293 cells assessed as residual activity at 1000 nM after 30 mins by Kinomescan method relative to control. The format is cell-based. The essentials:
as §1

Test [6] deals with cGMP-dependent protein kinase 1 (Homo sapiens) (UniProt Q13976). The test can be described thus: Inhibition of wild-type human partial length PRKG1 (L339 to F686 residues) expressed in Escherichia coli BL21 assessed as residual activity at 1000 nM after 30 mins by Kinomescan method relative to control.
Test [7] addresses Mitogen-activated protein kinase 15 (Homo sapiens) (UniProt Q8TD08). Kind of test: Inhibition of wild-type human partial length ERK8 (M1 to P437 residues) expressed in Escherichia coli BL21 assessed as residual activity at 1000 nM after 30 mins by Kinomescan method relative to control.
The target of test [8] is Mitogen-activated protein kinase kinase kinase 19 (Homo sapiens) (UniProt Q56UN5). Kind of test: Inhibition of wild-type human partial length YSK4 (T1019 to H1328 residues) expressed in HEK293 cells assessed as residual activity at 1000 nM after 30 mins by Kinomescan method relative to control. The test is classed as cell-based.
The target of test [9] is Casein kinase I isoform gamma-2 (Homo sapiens) (UniProt P78368). Kind of test: Inhibition of wild-type human full length CSNK1G2 (M1 to K415 residues) expressed in Escherichia coli BL21 assessed as residual activity at 1000 nM after 30 mins by Kinomescan method relative to control. The essentials: as §1
Chain of Casein kinase I isoform gamma-2 (Homo sapiens) (P78368 whole entry, looked up, the tested form may be a part, canonical isoform): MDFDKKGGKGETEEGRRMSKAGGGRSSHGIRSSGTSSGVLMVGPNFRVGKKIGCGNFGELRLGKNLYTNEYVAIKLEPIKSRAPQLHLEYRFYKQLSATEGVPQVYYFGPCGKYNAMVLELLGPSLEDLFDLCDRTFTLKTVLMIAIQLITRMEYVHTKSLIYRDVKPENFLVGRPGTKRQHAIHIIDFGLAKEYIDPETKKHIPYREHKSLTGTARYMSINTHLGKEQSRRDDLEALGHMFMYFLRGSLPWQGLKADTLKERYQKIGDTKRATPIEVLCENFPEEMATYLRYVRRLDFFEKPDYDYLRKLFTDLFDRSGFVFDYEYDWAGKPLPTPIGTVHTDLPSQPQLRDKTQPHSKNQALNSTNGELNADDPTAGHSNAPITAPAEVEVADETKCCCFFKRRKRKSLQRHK
In test [10] the test system is Mast/stem cell growth factor receptor Kit (Homo sapiens), P10721 [D816H]. Kind of test: Inhibition of human partial length KIT D816H mutant (I571 to D952 residues) expressed in HEK293 cells assessed as residual activity at 1000 nM after 30 mins by Kinomescan method relative to control. The test is classed as cell-based. The essentials: (§2)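 KINOMEscan binding panel of 456 kinases, with the test compound at a single concentration of 1 µM. Read-out is Percent Control.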
Chain of Mast/stem cell growth factor receptor Kit (Homo sapiens), P10721 [D816H] (P10721 whole entry D816H, the tested form may be a part): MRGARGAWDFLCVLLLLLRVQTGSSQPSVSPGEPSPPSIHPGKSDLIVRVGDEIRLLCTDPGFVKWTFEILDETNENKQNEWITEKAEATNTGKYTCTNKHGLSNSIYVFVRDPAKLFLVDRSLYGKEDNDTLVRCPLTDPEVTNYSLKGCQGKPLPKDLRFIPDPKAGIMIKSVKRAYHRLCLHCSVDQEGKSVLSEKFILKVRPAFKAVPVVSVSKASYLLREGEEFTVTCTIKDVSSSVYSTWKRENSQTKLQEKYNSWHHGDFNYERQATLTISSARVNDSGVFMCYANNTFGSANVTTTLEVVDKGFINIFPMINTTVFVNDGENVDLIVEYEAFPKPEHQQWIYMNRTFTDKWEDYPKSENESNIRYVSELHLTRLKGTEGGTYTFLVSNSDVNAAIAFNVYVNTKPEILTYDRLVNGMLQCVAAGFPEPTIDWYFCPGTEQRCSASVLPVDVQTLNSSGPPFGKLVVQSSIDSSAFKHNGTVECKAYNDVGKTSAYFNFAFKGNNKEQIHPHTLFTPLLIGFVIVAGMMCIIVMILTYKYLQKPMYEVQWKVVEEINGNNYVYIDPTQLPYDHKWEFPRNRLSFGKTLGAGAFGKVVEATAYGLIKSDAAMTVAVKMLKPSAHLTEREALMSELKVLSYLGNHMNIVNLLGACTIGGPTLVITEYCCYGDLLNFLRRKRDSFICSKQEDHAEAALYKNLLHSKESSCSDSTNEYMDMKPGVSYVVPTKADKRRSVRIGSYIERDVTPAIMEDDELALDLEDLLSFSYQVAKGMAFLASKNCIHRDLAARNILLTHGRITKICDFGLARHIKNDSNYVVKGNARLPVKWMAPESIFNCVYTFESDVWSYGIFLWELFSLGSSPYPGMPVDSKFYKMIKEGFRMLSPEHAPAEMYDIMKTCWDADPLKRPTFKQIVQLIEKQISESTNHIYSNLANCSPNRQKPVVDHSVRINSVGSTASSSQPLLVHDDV

The target in test [11] is Tyrosine-protein kinase Yes (Homo sapiens) (UniProt P07947). Kind of test: Inhibition of wild-type human partial length YES (T257 to L543 residues) expressed in Escherichia coli BL21 assessed as residual activity at 1000 nM after 30 mins by Kinomescan method relative to control.
Chain of Tyrosine-protein kinase Yes (Homo sapiens) (P07947 2-543 limits assumed): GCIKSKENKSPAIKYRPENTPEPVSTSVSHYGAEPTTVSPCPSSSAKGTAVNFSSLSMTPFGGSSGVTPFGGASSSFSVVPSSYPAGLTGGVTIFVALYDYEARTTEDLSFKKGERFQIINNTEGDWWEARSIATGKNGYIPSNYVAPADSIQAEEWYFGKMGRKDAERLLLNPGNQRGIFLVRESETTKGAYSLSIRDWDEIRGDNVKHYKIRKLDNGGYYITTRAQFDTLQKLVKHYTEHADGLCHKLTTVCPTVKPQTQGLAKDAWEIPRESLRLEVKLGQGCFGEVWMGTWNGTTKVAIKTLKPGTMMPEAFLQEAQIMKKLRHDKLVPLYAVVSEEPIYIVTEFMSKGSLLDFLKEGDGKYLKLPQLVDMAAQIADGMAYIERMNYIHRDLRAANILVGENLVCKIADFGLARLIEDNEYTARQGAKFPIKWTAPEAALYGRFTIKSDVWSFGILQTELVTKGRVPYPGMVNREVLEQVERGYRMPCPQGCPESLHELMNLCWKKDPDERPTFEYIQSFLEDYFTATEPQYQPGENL
Test [12] deals with Ribosomal protein S6 kinase alpha-6 (Homo sapiens) (UniProt Q9UK32). The test can be described thus: Inhibition of wild-type human partial length C-terminal RSK4 kinase domain 2 (I401 to Y711 residues) expressed in Escherichia coli BL21 assessed as residual activity at 1000 nM after 30 mins by Kinomescan method relative to control.
Chain of Ribosomal protein S6 kinase alpha-6 (Homo sapiens) (Q9UK32 whole entry, the tested form may be a part): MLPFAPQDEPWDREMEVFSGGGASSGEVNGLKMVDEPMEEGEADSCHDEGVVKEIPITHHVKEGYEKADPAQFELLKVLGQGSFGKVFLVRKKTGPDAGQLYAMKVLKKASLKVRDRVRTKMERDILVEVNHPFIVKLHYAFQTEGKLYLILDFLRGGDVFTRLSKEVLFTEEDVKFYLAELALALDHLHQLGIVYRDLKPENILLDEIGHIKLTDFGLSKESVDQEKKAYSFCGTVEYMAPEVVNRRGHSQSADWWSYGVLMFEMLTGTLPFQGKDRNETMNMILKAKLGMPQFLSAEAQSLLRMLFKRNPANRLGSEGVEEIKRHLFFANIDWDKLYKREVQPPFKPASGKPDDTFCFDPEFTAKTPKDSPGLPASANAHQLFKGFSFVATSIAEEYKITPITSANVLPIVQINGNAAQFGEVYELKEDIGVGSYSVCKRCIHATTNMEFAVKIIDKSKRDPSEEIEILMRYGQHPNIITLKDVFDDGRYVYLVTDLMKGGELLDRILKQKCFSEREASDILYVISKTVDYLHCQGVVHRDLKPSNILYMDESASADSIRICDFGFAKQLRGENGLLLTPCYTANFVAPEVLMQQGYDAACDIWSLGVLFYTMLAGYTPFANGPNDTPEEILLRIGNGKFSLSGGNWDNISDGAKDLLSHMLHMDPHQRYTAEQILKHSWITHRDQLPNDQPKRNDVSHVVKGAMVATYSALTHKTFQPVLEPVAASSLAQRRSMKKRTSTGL
Test [13] concerns Tyrosine-protein kinase ABL1 (Homo sapiens), P00519 [H396P]. Kind of test: Inhibition of human non-phosphorylated ABL1 H396P mutant (S229 to K512 residues) expressed in HEK293 cells assessed as residual activity at 1000 nM after 30 mins by Kinomescan method relative to control. The test is classed as cell-based. An outline of the steps: as §2
The target of test [14] is Bone morphogenetic protein receptor type-2 (Homo sapiens) (UniProt Q13873). The test can be described thus: Inhibition of wild-type human partial length BMPR2 (R179 to Q526 residues) expressed in HEK293 cells assessed as residual activity at 1000 nM after 30 mins by Kinomescan method relative to control. The test is classed as cell-based.
The target of test [15] is Protein kinase C theta type (Homo sapiens) (UniProt Q04759). Kind of test: Inhibition of wild-type human partial length PRKCQ (L350 to S706 residues) expressed in Escherichia coli BL21 assessed as residual activity at 1000 nM after 30 mins by Kinomescan method relative to control.
Chain of Protein kinase C theta type (Homo sapiens) (Q04759 whole entry, looked up, the tested form may be a part): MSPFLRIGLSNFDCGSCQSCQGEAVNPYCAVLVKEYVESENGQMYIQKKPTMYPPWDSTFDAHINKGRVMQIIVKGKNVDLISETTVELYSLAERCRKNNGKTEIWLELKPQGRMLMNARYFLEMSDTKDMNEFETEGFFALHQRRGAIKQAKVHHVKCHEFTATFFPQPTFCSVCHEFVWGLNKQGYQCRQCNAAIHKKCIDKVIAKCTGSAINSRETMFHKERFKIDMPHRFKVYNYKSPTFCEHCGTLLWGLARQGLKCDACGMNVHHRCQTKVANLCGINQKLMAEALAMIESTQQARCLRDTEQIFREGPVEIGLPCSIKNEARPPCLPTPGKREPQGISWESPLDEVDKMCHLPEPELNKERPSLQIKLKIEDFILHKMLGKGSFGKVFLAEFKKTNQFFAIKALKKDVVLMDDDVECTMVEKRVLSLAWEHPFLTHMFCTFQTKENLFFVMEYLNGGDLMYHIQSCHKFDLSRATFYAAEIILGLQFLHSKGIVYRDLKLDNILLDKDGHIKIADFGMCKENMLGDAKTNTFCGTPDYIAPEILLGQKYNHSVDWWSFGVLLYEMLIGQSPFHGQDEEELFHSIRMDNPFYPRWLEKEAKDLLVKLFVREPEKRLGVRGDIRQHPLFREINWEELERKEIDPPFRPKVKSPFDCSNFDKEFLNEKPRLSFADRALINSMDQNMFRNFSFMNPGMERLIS
For test [16], the target named is Cyclin-dependent kinase-like 5 (Homo sapiens) (UniProt O76039). The test can be described thus: Inhibition of wild-type human partial length CDKL5 (M1 to S337 residues) expressed in HEK293 cells assessed as residual activity at 1000 nM after 30 mins by Kinomescan method relative to control. The format is cell-based.
Chain of Cyclin-dependent kinase-like 5 (Homo sapiens) (O76039 whole entry, the tested form may be a part): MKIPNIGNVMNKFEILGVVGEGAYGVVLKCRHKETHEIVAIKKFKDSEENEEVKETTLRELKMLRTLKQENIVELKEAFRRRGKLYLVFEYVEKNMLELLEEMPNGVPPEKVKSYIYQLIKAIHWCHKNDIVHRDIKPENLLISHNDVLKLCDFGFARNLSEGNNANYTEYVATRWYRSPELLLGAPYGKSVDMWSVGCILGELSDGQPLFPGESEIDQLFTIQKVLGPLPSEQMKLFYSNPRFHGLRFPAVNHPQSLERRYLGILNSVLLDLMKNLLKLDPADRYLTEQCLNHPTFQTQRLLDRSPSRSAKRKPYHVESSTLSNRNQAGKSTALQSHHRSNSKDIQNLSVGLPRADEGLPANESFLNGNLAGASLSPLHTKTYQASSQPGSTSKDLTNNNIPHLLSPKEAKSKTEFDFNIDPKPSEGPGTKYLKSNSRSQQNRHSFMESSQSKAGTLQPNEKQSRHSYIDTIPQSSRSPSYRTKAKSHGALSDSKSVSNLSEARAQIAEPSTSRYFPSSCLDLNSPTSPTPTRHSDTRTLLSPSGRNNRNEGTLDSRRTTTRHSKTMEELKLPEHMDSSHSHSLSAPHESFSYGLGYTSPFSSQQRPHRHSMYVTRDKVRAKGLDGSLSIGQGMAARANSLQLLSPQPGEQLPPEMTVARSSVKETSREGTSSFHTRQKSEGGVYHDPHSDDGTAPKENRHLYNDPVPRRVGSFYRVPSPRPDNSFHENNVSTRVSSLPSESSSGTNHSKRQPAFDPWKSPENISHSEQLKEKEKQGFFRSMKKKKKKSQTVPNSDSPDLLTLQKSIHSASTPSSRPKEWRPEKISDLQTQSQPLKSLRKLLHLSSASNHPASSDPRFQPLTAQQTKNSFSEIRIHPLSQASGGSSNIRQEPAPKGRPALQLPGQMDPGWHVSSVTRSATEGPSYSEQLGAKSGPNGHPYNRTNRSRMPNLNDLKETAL
Test [17] addresses STE20-like serine/threonine-protein kinase (Homo sapiens) (UniProt Q9H2G2). The test can be described thus: Inhibition of wild-type human partial length SLK (S14 to A307 residues) expressed in Escherichia coli BL21 assessed as residual activity at 1000 nM after 30 mins by Kinomescan method relative to control.
The target in test [18] is Dual specificity mitogen-activated protein kinase kinase 6 (Homo sapiens) (UniProt P52564). The test can be described thus: Inhibition of wild-type human partial length MEK6 (K36 to D334 residues) expressed in Escherichia coli BL21 assessed as residual activity at 1000 nM after 30 mins by Kinomescan method relative to control.
Test [19] concerns the target Death-associated protein kinase 2 (Homo sapiens) (UniProt Q9UIK4). Kind of test: Inhibition of wild-type human full length DAPK2 (M1 to S370 residues) expressed in Escherichia coli BL21 assessed as residual activity at 1000 nM after 30 mins by Kinomescan method relative to control. The essentials: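 Single-concentration screen at 1 µM across a 456-kinase KINOMEscan panel. The read-out is Percent Control for each kinase.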

In test [20] the target is Serine/threonine-protein kinase 25 (Homo sapiens) (UniProt O00506). Kind of test: Inhibition of wild-type human partial length YSK1 (V14 to H295 residues) expressed in Escherichia coli BL21 assessed as residual activity at 1000 nM after 30 mins by Kinomescan method relative to control.
The test system of test [21] is Hepatocyte growth factor receptor (Homo sapiens), P08581 [Y1235D]. Kind of test: Inhibition of human partial length MET Y1235D mutant (D1010 to S1367 residues) expressed in Escherichia coli BL21 assessed as residual activity at 1000 nM after 30 mins by Kinomescan method relative to control. The essentials:
as §2

Chain of Cyclin-dependent kinase 4 (Homo sapiens) (P11802 whole entry, the tested form may be a part): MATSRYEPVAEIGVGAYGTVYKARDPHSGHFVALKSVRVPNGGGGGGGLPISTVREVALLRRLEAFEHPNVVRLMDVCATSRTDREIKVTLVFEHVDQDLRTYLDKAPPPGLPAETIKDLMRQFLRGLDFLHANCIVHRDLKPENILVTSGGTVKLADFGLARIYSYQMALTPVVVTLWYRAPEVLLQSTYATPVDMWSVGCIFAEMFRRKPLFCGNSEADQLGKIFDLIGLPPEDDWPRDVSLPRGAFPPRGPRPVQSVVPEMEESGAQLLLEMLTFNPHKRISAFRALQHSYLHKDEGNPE

`COc1cc(OC)c(Cl)c(N2Cc3cnc(Nc4ccc(F)cc4)nc3N(C3CCN(C(=O)/C=C/CN(C)C)CC3)C2=O)c1Cl`: the Activity was determined as 97% in [1]; 100% in [2]; 100% in [3]; 100% in test [4]; 100% in test [5]; 100% in test [6]. Moreover, the Activity in [7] was 100%; in test [8] it was 93%; in test [9], 100%; in test [10], 66%; in [11], 34%; in test [12] it was 94%. Also, the Activity was determined as 31% in test [13]; 96% in test [14]; 100% in test [15]; 100% in [16]; 100% in [17]; 92% in test [18]. Also, the values for the Activity in [19], in test [20] and in test [21] were 100%, 97% and 100%, respectively.
